Laboratory results as given in ChEMBL document CHEMBL1129647, “Targeting delavirdine/atevirdine resistant HIV-1: identification of (alkylamino)piperidine-containing bis(heteroaryl)piperazines as broad spectrum HIV-1 reverse transcriptase inhibitors” (J Med Chem, 1996).

Legend:
[1] = molecular target: T1, Human immunodeficiency virus type 1 reverse transcriptase (Human immunodeficiency virus 1, UniProt Q72547, Y181C)
[2] = Bioavailability at an iv dose of 15.7 mg/Kg and po dose of 31.4 mg/Kg; format: ADME, organism-based; conditions: rat, in vivo, read-out: Bioavailabiility
In short: (§1)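 Male Sprague-Dawley rats, fasted, dosed iv and po in a crossover design with a 1 week washout between treatments (N = 3). Compound was given as a solution in propylene glycol/water (80/20, v/v) acidified with a molar excess of methanesulfonic acid. Values are the iv clearance and the absolute oral bioavailability.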

[3] = Clearance at an iv dose of 15.7 mg/Kg and po dose of 31.4 mg/Kg; format: ADME, organism-based; conditions: rat, in vivo
In short: as §1

[4] = molecular target: T2, Human immunodeficiency virus type 1 reverse transcriptase (Human immunodeficiency virus 1, UniProt Q72547, P236L)
[5] = molecular target: T3, Human immunodeficiency virus type 1 reverse transcriptase (Human immunodeficiency virus 1, UniProt Q72547)
[6] = Clearance at an iv dose of 12 mg/Kg and po dose of 23 mg/Kg; format: ADME, organism-based; conditions: rat, in vivo
In short: as §1

[7] = Bioavailability at an iv dose of 12 mg/Kg and po dose of 23 mg/Kg; format: ADME, organism-based; conditions: rat, in vivo, read-out: Bioavailabiility
In short: as §1

[8] = Clearance at an iv dose of 16 mg/Kg and po dose of 35 mg/Kg; format: ADME, organism-based; conditions: rat, in vivo
In short: as §1

[9] = Bioavailability at an iv dose of 16 mg/Kg and po dose of 35 mg/Kg; format: ADME, organism-based; conditions: rat, in vivo, read-out: Bioavailabiility
In short: as §1

[10] = Bioavailability (dose 15 mg/kg i.v. and 30 mg/kg p.o.); format: ADME, organism-based; conditions: eutheria, in vivo, po
In short: as §1

[11] = system: Human immunodeficiency virus 1; test: In vitro inhibition of recombinant HIV-1 IIIB mutant WT; format: functional, organism-based
[12] = molecular target: T2, Human immunodeficiency virus type 1 reverse transcriptase; test: Compound was tested for inhibition of HIV-1 P236L reverse transcriptase using poly(rA)300:oligo(dT)10 as substrate
[13] = molecular target: T3, Human immunodeficiency virus type 1 reverse transcriptase; test: Compound was tested for inhibition of HIV-1 WT reverse transcriptase using poly(rA)300:oligo(dT)10 as substrate
[14] = system: Human immunodeficiency virus 1; test: Concentration required to inhibit P24 production by 90% against U-90,152 of HIV-1 MF (P236L); format: functional
[15] = molecular target: T2, Human immunodeficiency virus type 1 reverse transcriptase; test: Compound was tested for inhibition of HIV-1 P236L reverse transcriptase using dTTP as substrate
[16] = Clearance at an iv dose of 15 mg/Kg and po dose of 30 mg/Kg; format: ADME, organism-based; conditions: in vivo
In short: as §1

[17] = molecular target: T1, Human immunodeficiency virus type 1 reverse transcriptase; test: Compound was tested for inhibition of HIV-1 Y181C cell line using poly(rA)300:oligo(dT)10 as substrate
In short: (§2)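 Kinetic inhibition study on homodimeric recombinant HIV-1 RTs (WT, P236L, Y181C), varying dTTP or poly(rA):(dT)10 template:primer. Base assay: 28 °C, 10 min, pH 8.3 Tris-HCl, 10 mM MgCl2, 60 mM NaCl, 2 mM DTT, 0.05% NP-40, [3H]TTP incorporation. TCA-precipitated product collected on glass fibre filters and counted. Ki values derived.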

[18] = system: Human immunodeficiency virus 1; test: Concentration required to inhibit P24 production by 90% against L-697661 of HIV-1 IIIB (Y181C); format: functional
[19] = molecular target: T3, Human immunodeficiency virus type 1 reverse transcriptase; test: Compound was tested for inhibition of HIV-1 WT reverse transcriptase using dTTP as substrate
[20] = system: Human immunodeficiency virus 1; test: In vitro inhibition of recombinant HIV-1 IIIB mutant Y181C; format: functional, organism-based
[21] = system: Human immunodeficiency virus 1; test: Concentration required to inhibit P24 production by 90% against U-90,152 of HIV-1 IIIB (L100I, M230L); format: functional
[22] = molecular target: T1, Human immunodeficiency virus type 1 reverse transcriptase; test: Compound was tested for inhibition of HIV-1 Y181C reverse transcriptase using dTTP as substrate
[23] = system: Human immunodeficiency virus 1; test: In vitro inhibition of recombinant HIV-1 IIIB mutant P236L; format: functional, organism-based
Rattus norvegicus = test: Bioavailability at an iv dose of 14 mg/Kg and po dose of 28 mg/Kg; format: ADME, organism-based; conditions: in vivo
In short: as §1

[24] = Clearance at an iv dose of 14 mg/Kg and po dose of 15 mg/Kg; format: ADME, organism-based; conditions: rat, in vivo
In short: as §1

[25] = Bioavailability at an iv dose of 14 mg/Kg and po dose of 15 mg/Kg; format: ADME, organism-based; conditions: rat, in vivo, read-out: Bioavailabiility
In short: as §1

[26] = Bioavailability at an iv dose of 15 mg/Kg and po dose of 60 mg/Kg; format: ADME, organism-based; conditions: in vivo, read-out: Bioavailabiility
In short: as §1

[27] = molecular target: T3, Human immunodeficiency virus type 1 reverse transcriptase; test: Compound was tested for inhibition of HIV-1 181C cell line using poly(rA)300:oligo(dT)10 as substrate
In short: as §2

[28] = Clearance at an iv dose of 15 mg/Kg and po dose of 240 mg/Kg; format: ADME, organism-based; conditions: in vivo
In short: as §1

[29] = Clearance at an iv dose of 15 mg/Kg and po dose of 60 mg/Kg; format: ADME, organism-based; conditions: in vivo
In short: as §1

[30] = Bioavailability at an iv dose of 15 mg/Kg and po dose of 120 mg/Kg; format: ADME, organism-based; conditions: in vivo, read-out: Bioavailabiility
In short: as §1

[31] = Clearance at an iv dose of 15 mg/Kg and po dose of 120 mg/Kg; format: ADME, organism-based; conditions: in vivo
In short: as §1

[32] = Clearance at an iv dose of 15.6 mg/Kg and po dose of 31.2 mg/Kg; format: ADME, organism-based; conditions: rat, in vivo
In short: as §1

[33] = Bioavailability at an iv dose of 15.6 mg/Kg and po dose of 31.2 mg/Kg; format: ADME, organism-based; conditions: rat, in vivo, read-out: Bioavailabiility
In short: as §1

[34] = Bioavailability at an iv dose of 15 mg/Kg and po dose of 29.1 mg/Kg; format: ADME, organism-based; conditions: in vivo, read-out: Bioavailabiility
In short: as §1

[35] = Clearance at an iv dose of 15 mg/Kg and po dose of 30.2 mg/Kg; format: ADME, organism-based; conditions: rat, in vivo
In short: as §1

[36] = Bioavailability at an iv dose of 15 mg/Kg and po dose of 30.2 mg/Kg; format: ADME, organism-based; conditions: rat, in vivo, read-out: Bioavailabiility
In short: as §1

Compound `CC(C)Nc1cccnc1N(C1CC1)C1CCN(C(=O)c2cc3cc(NS(C)(=O)=O)ccc3[nH]2)CC1` has an IC50 [1] of 0.94 µM, a bioavailability [2] of 1.6% and a clearance [3] of 1.36 L/h/kg. It also gave an IC50 [4] of 0.7 µM and an IC50 [5] of 0.23 µM.

With `CCNc1cccnc1N1CCN(C(=O)c2cc3cc(OC)ccc3[nH]2)CC1.CS(=O)(=O)O` [ATEVIRDINE SULPHATE] the clearance [6] was 0.78 L/h/kg and the bioavailability [7] was 75%.

Work on `CNC(=O)Nc1ccc2[nH]c(C(=O)N3CCC(N(C)c4ncccc4NC(C)C)CC3)cc2c1` yielded an IC50 [1] of 1.6 µM, a clearance [8] of 2.52 L/h/kg and a bioavailability [9] of 12.3%. It also gave an IC50 [5] of 0.18 µM.

With `CCN(c1nc(F)ccc1NC(C)(C)C)C1CCN(C(=O)c2cc3cc(NC(=O)N4CCN(C)CC4)ccc3[nH]2)CC1` the bioavailability [10] was 42%, the IC50 [11] was 0.21 µM and the Ki [12] was 1.74 µM. It also gave a Ki [13] of 1.64 µM, an IC90 [14] of 0.16 µM and a Ki [15] of 2.02 µM. It also gave a clearance [16] of 0.96 L/h/kg, a Ki [17] of 3.03 µM and an IC90 [18] of 0.13 µM. It also gave a Ki [19] of 1.26 µM, an IC50 [20] of 0.79 µM and an IC90 [21] of 0.14 µM. For the same compound, the Ki [22] was 2.55 µM and the IC50 [23] was 0.43 µM.

`CC(C)Nc1cccnc1N1CCN(C(=O)c2cc3cc(NS(C)(=O)=O)ccc3[nH]2)CC1.CS(=O)(=O)O` [DELAVIRDINE MESYLATE] showed a Bioavailabiility (Rattus norvegicus) of 169%, a clearance [24] of 0.816 L/h/kg and a bioavailability [25] of 64%.

`CCN(c1ncccc1NC(C)(C)C)C1CCN(C(=O)c2cc3cc(NS(C)(=O)=O)ccc3[nH]2)CC1` showed a bioavailability [10] of 14%, an IC50 [11] of 0.32 µM and a Ki [12] of 1.6 µM. It also gave a Ki [13] of 1.38 µM, a bioavailability [26] of 42% and an IC90 [14] of 0.19 µM. The Ki [15] was 1.11 µM, the Ki [27] was 3.09 µM and the clearance [28] was 3 L/h/kg. For the same compound, the clearance [16] was 3 L/h/kg, the IC90 [18] was 0.03 µM and the clearance [29] was 3 L/h/kg. For the same compound, the bioavailability [30] was 124%, the Ki [19] was 1.03 µM and the IC50 [20] was 0.66 µM. The clearance [31] was 3 L/h/kg, the IC90 [21] was 0.08 µM and the Ki [22] was 1.92 µM. For the same compound, the IC50 [23] was 0.46 µM.

`CC(C)Nc1ccnnc1N(C)C1CCN(C(=O)c2cc3cc(NS(C)(=O)=O)ccc3[nH]2)CC1` gave an IC50 [1] of 1.31 µM, a clearance [32] of 2.4 L/h/kg and a bioavailability [33] of 0%. It also gave an IC50 [4] of 4.56 µM and an IC50 [5] of 0.74 µM.

In the case of `CN(c1ncccc1NC(C)(C)C)C1CCN(C(=O)c2cc3cc(NS(C)(=O)=O)ccc3[nH]2)CC1`, the IC90 [14] is reported as 5.4 µM, the IC90 [18] is reported as 0.22 µM and the IC90 [21] is reported as 0.83 µM. The bioavailability [34] was 44%.

`CC(C)Nc1cccnc1N(C)C1CCN(C(=O)c2cc3cc(NS(C)(=O)=O)ccc3[nH]2)CC1` showed an IC90 [18] of 1 µM, a clearance [35] of 2.64 L/h/kg and a bioavailability [36] of 4.3%.
